Assay: Toxicity liver stage against HepG2, at 10uM
Type: cell-based
Set-up: test concentration 10 uM, cell line HepG2-A16-CD81EGFP
Settings: human, HepG2-A16-CD81EGFP cells; read-out: INHIBITION
How it was run: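 Uninfected HepG2-A16-CD81EGFP cells, 3 × 10^3 per well, 1536-well, plated on prespotted compound at 10 μM final, parasite-free screening media added to match infected plates; puromycin 10 μM positive, DMSO 0.5% negative; run in parallel with 48 h PbLuc assay at 37 °C, 5% CO2; viability by CellTiter-Glo luminescence, normalized to controls.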

| Structure (SMILES) | cytotoxicity at 10 µM [%] |
| --- | --- |
| COc1cc2cc(C(=O)O)n(C)c2c(OC)c1OC | 12.8 |
| COc1ccsc1C(=O)NCCN1CCOCC1 | 6.57 |
| CC(=O)N1CCC(N2CC[C@H](c3nc4cc(F)ccc4o3)C2)CC1 | 2.23 |
| CC(C)C[C@@H]1N[C@H](C(=O)NC(C)C)Cc2c[nH]c3cccc1c23 | 7.37 |
| Cc1nc(Oc2ccccc2F)sc1C(=O)O | -11.2 |
| COc1cccc(-c2nc(CC(=O)NC3(C)CCS(=O)(=O)C3)cs2)c1 (stereo unspecified) | 19 |
| Cn1cc(S(=O)(=O)NCC2CCN(C(=O)c3ccoc3)CC2)cn1 | -3.82 |
| O=C1[C@H]2CN(C(=O)[C@H]3CCCO3)C[C@H]2CN1CC1CC1 | -6.66 |
| Cc1nc(N2CCCC2)nc2c1CN(C(=O)NC(C)C)CC2 | 2.94 |
| COCCNC(=O)[C@H]1CC[C@@H]2[C@@H](CCN2S(C)(=O)=O)O1 | -8.87 |
| CCn1ncc2c1C(COC)CN(S(=O)(=O)C1CC1)C2 (stereo unspecified) | 11.1 |
| Cc1cnc(N2CCC3(CCCN(c4ncc(F)cn4)C3)C2)nc1 (stereo unspecified) | -124 |
| Cc1nc(CN2C(=O)COC3(CCN(C(N)=O)CC3)C2C)cs1 (stereo unspecified) | -130 |
| O=C(CCc1nc2cccnc2[nH]1)NCc1ccc2c(c1)OCO2 | 0.356 |
| CCn1c(NCc2cccnc2)nc2c(C)nn(C)c2c1=O | 5.17 |
| CCn1nc(C)c2nc(C(C)C)nc(N3CCN(C)CC3)c21 | -2.45 |
| Cc1ncc2c(n1)CCCC2NC(=O)c1ccc(Cn2cccn2)cc1 (stereo unspecified) | -7.55 |
| CNc1cccc(C2CCN(C(C)=O)CC2)n1 | 7.49 |
| Cc1ncc(C(=O)N2CCCC2(C)C(=O)N2CCOCC2)c(C)n1 (stereo unspecified) | -0.681 |
| CC(=O)N1CCOC(c2c(C(=O)O)sc3ccccc23)C1 (stereo unspecified) | 5.76 |
| Cc1c[nH]nc1C1CCN(C(=O)Cn2cccn2)C1 (stereo unspecified) | 3.09 |
| CCc1ccccc1Nc1noc2c1CN(C(=O)C1CCCO1)CC2 (stereo unspecified) | -9.9 |
| CN1CCN(C(=O)C2CCN(c3cccnn3)CC2)CC1 | -0.353 |

| Structure (SMILES) | cytotoxicity at 10 µM [%] |
| --- | --- |
| O=C1NCc2ccccc2CC12CCN(Cc1c(F)cccc1Cl)C2 (stereo unspecified) | 11.2 |
| COc1ccccc1C1(CNc2cn[nH]c(=O)c2Cl)CCOCC1 | 0.152 |
| CN(C)S(=O)(=O)N1CCC(C(O)c2ccc(Cl)cc2)CC1 (stereo unspecified) | -21.4 |
| NC1(c2nc(-c3ccccc3)cc(=O)[nH]2)CCCCC1 | 7.25 |
| O=C(Nc1cc(C(F)(F)F)c[nH]c1=O)C1CCCO1 (stereo unspecified) | -0.37 |
| CN1CCC(NC(=O)Nc2cnn(-c3ccccc3Cl)c2)CC1 | -5.5 |
| Cc1noc(C)c1NC(=O)N1CCC(NC(=O)OC(C)(C)C)CC1 | 4 |
| CCOc1ccc(Cl)c(C(=O)N2CCCC(c3ccn[nH]3)C2)n1 (stereo unspecified) | 1.58 |
| CCS(=O)(=O)NCC(=O)NC1(C)CCc2ccccc2C1 (stereo unspecified) | 2.22 |
| COc1ccc(OC(F)F)c(NCC(=O)NCC(=O)N2CCCC2)c1 | -0.77 |
| COc1ncccc1NC(=O)N1CCC(C(=O)NC(C)C)CC1 | -3.68 |
| Cc1cccc(C2(CNC(C)c3nnc(C)o3)CCCC2)c1 (stereo unspecified) | 6.73 |
| CC(C)n1cc(CN2CCCN(C(=O)c3ccoc3)CC2)cn1 | -3.44 |
| Cc1cc(C)c(S(N)(=O)=O)cc1C(=O)NCC1Cc2ccccc2O1 (stereo unspecified) | -4.53 |
| O=C(CN1CCCC(CO)C1)NCCOc1cccc(Cl)c1 (stereo unspecified) | -12.2 |
| CCS(=O)(=O)NCCNC(=O)N(Cc1ccc(C)o1)C(C)C | 1.84 |
| CN(C)c1cccc(C(=O)N2CCn3c(nnc3-c3ccccc3)C2)c1 | -0.375 |
| Cc1c(Br)cccc1CNC1(CCO)CCOCC1 | -10.7 |
| COCCN(Cc1ccco1)Cc1nc(-c2ccccc2)no1 | 6.4 |
| CCc1nc(CC(=O)NC(C#N)CC)cs1 (stereo unspecified) | 10.3 |
| Cn1cc(C(=O)Nc2cccc(CCN3CCCC3)c2)ccc1=O | 7.76 |
| CC(C)N1CCN(C(=O)c2ccccc2NCc2cccnc2)CC1 | -19.4 |
| Cc1ccccc1N(CC(=O)NCCc1nnc2n1CCC2)S(C)(=O)=O | -0.69 |

| Structure (SMILES) | cytotoxicity at 10 µM [%] |
| --- | --- |
| CC(C)c1nnc(NCCS(C)(=O)=O)s1 | -1 |
| CCc1nnc(Sc2nn3cc(C)nc3s2)n1C | -3.64 |
| CC(=O)N1CCN(C(=O)NCCCN(C(C)C)S(C)(=O)=O)CC1 | -14 |
| COC(=O)CN(Cc1ccccc1C)C(=O)CCNC(=O)C(C)(C)C | 12.9 |
| O=C(NCCCNCC1CNc2ccnn2C1)c1ccccc1 (stereo unspecified) | -1.48 |
| O=C(c1ccnnc1)N1CCN2C[C@H](Oc3cccnc3)C[C@H]2C1 | 1.43 |
| CNC(=O)c1ccnc(CC2COc3c(cccc3OC)C2)c1 (stereo unspecified) | 3.77 |
| Cc1cc(N2C[C@H](C3CC3)[C@@H](N)C2)nc(N2CCCCC2)n1 | -15.6 |
| CC(=O)NCCNC(=O)C1(Oc2cccnc2C)CCNCC1 | 3.24 |
| COCC(=O)N1CCCC1c1ccc(C(=O)NCc2ccccc2Cl)s1 (stereo unspecified) | -0.909 |
| Cc1ccc2nc(C(=O)N3C[C@@H](C(=O)O)[C@H](c4cccnc4)C3)cn2c1 | 2.98 |
| CC(Cc1cnccn1)NC(=O)c1cccc(CC2CCNCC2)c1 (stereo unspecified) | -9.37 |
| Cc1nc2c(c(N3C[C@@H](C)[C@@](C)(O)C3)n1)CCC2 | 9.74 |
| CCN1CC2(CCC1=O)CCN(Cc1cccc(OC(F)F)c1)CC2 | -16.5 |
| O=C(CCN1CCCCO1)N1CCC(CO)(Cc2ccccc2)CC1 | 7.26 |
| c1ccc2c(c1)cnn2CCCNC1CCOC2(CCOCC2)C1 (stereo unspecified) | -7.35 |
| CCN1CCN(C(=O)c2[nH]c3ccccc3c2Cl)[C@H]2CS(=O)(=O)C[C@H]21 | -5.41 |
| CN1CCC(N(C)C[C@H]2CC[C@@H](Cc3cccc(CO)c3)O2)CC1 | 0.224 |
| COC(=O)c1ccc(OC)c(OC23CCCN(CC2)C3)c1 (stereo unspecified) | -13.9 |
| O=C(N[C@@H]1CCNC[C@H]1O)c1ccc(O)c(Cl)c1 | -5.46 |
| CCC(NS(=O)(=O)c1ccc(C(=O)NC2CC2)cc1)c1cnn(C)c1 (stereo unspecified) | 7.64 |
| COc1ccc(N2CCN(Cc3noc(CC(C)C)n3)C(C)C2=O)cc1 (stereo unspecified) | 4.11 |
| O=c1[nH]cnc2c1CCN(S(=O)(=O)c1ccc(OC(F)(F)F)cc1)C2 | 1.61 |

| Structure (SMILES) | cytotoxicity at 10 µM [%] |
| --- | --- |
| COC(=O)c1cc2c(=O)[nH]c(=O)n(CCc3ccccc3)c2nc1C | -4.74 |
| CCCc1nnc(N2CCC3(CC2)CC(=O)NC(=O)C3)o1 | 3.06 |
| CSCCC1c2nc[nH]c2CCN1Cc1ccnc2ccccc12 (stereo unspecified) | 13.2 |
| O=C(O)c1c[nH]c2cc(NS(=O)(=O)c3cccc(F)c3F)ccc12 | 5.08 |
| Clc1cc(CN2CCCCC2Cn2cncn2)c2ncccc2c1 (stereo unspecified) | -12.9 |
| Cn1ncc2c(N3CCCN(C(=O)c4ccsc4)CC3)ncnc21 | -10.6 |
| Cc1nnc(CN(Cc2ccc3c(c2)OCO3)C2CCCCC2)o1 | -6.14 |
| CC(Cc1ccco1)NC(=O)Nc1cccnc1 (stereo unspecified) | -6.78 |
| CN(C(=O)NCc1ccsc1)C1CCN(c2ccccc2)C1=O (stereo unspecified) | -5.63 |
| Cc1ccc(CNC(=O)Cn2nc(-c3ccc(F)cc3)oc2=O)cc1F | -5.86 |
| Cc1cc(C)n(CC2CCCN2C(=O)CCNc2ncccn2)n1 (stereo unspecified) | -2.31 |
| CCc1noc(CNCCn2cc(C)cn2)n1 | -2.54 |
| CCC(O)CN1CCN(C(=O)c2ccc3c(c2)COC3)CC1 (stereo unspecified) | -6.58 |
| CC(Cn1ccnc1)NC(=O)NCc1ccc2c(c1)OCCO2 (stereo unspecified) | -18.6 |
| CS(=O)(=O)c1cccc(C(N)c2ccc(F)cc2)c1 (stereo unspecified) | -19.9 |
| c1cncc(-c2noc(CN3CCCC3Cn3cccn3)n2)c1 (stereo unspecified) | -4.74 |
| Cc1cnn(CC2CCCN2C(=O)Cc2cccs2)c1 (stereo unspecified) | -0.704 |
| Cc1ccc(C(=O)N2CCN(C(=O)Cc3ccccn3)CC2)c(C)c1 | -4.74 |
| CC(NC(=O)NCCCN(C)S(C)(=O)=O)c1cccnc1 (stereo unspecified) | -12.5 |
| Cc1ccc(CNC(=O)CCNS(C)(=O)=O)cc1 | -5.07 |
| COc1ccnc(N2CCN(C(=O)c3ccc(Cl)o3)CC2)n1 | -19.2 |
| O=C(Cc1cccc2ccccc12)N1CCC(Nc2cccnn2)CC1 | -17.1 |
| CCOC1CCN(C(=O)NCCc2ccn(-c3ccccc3)n2)CC1 | -0.088 |

| Structure (SMILES) | cytotoxicity at 10 µM [%] |
| --- | --- |
| COc1ncccc1CNCc1c(C)nn(C)c1N1CCOCC1 | -11.1 |
| CCc1nnsc1C(=O)N1CCCN(Cc2ccccc2)CC1 | 7.57 |
| N#Cc1ccc(CC(=O)N2CCCC(n3cccn3)C2)cc1 (stereo unspecified) | -1.95 |
| COc1ccc(C(=O)N(C)Cc2cc(C)on2)c(F)c1 | -5.2 |
| CCn1ccnc1CN1CCN(CC(O)Cn2cccn2)CC1 (stereo unspecified) | -5.97 |
| Cc1cnn(CC2CCCCN2CCC(=O)Nc2cc(C)on2)c1 (stereo unspecified) | -0.674 |
| CC(C)N1CCCCC1c1nc(N(C)C)ncc1I (stereo unspecified) | -3 |
| CN(C)CCCN(Cc1cnn(C)c1)Cc1ccco1 | 2.36 |
| Cn1ccnc1CN1CCN2C[C@H](Oc3cncnc3)C[C@H]2C1 | 8.71 |
| Cc1cnc(N2CCC3(CCN(CC4CCCC4)C3=O)CC2)nc1 | -6.54 |
| CN(C)CCOCC1CN(C(=O)c2ccsc2)Cc2ccnn2C1 (stereo unspecified) | -0.0653 |
| CCN1C[C@@H]2CN(Cc3cccs3)C[C@@H]2C1=O | -3.19 |
| Cc1cnc(C(=O)N2CCCn3c(nc(CN(C)C)cc3=O)C2)cn1 | -5.93 |
| Cc1ccsc1C(=O)N1CCCn2c(nc(CN(C)C)cc2=O)C1 | -0.385 |
| Cc1cccc(CN2C(=O)CO[C@@H]3CN(CCO)C[C@H]32)c1 | -14.1 |
| O=C([C@@H]1COC[C@H]2CN(C3CCOCC3)C[C@H]21)N1CCCO1 | -3.2 |
| c1cnc(N2CCC3(CCN(CC4CCOC4)CC3)C2)nc1 (stereo unspecified) | -5.56 |
| Cc1nc(CN2C(=O)COC3(CCN(CC4CC4)CC3)C2C)cs1 (stereo unspecified) | -131 |
| CCC(C)NS(=O)(=O)c1ccc(C=Cc2onc(C)c2NC(C)=O)cc1 (stereo unspecified) | -10.7 |
